Test results reported in ChEMBL document CHEMBL2346604, “Synthesis of nordihydroguaiaretic acid derivatives and their bioactivities on S. pombe and K562 cell lines” (Eur J Med Chem, 2013).
≈ marks a conversion by molar mass, not a printed value.

Tests used:
K562 [1] = test: Inhibition of growth metabolism of human K562 cells assessed as growth rate constant at 4 mg/L at 37 degC by TAM air microcalorimetry; type: functional
Outline: (§1)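 K562 cells in supplemented RPMI 1640 (10% FBS) seeded at 1×10⁶ cells/mL with compound at graded concentrations. Heat flow recorded in real time in an eight-channel isothermal microcalorimeter (TAM Air). Rate constant k derived from thermogenic growth curves. Inhibition ratio I = (k0 − kc)/k0 × 100% relative to untreated cells, and IC50 is the concentration at I = 50%. Mean ± S.D., n = 3.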

[2] = test system: Schizosaccharomyces pombe; test: Inhibition of growth metabolism of Schizosaccharomyces pombe ACCC 20047 assessed as growth rate constant at 240 mg/L at 32 degC by TAM air microcalorimetry; type: functional
Outline: (§2)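 Cells seeded at 1×10⁶ cells/mL with compound at a range of concentrations. Heat output recorded continuously in a TAM Air isothermal microcalorimeter. Growth rate constant k taken from power-time curves. I = (k0 − kc)/k0 × 100%, and IC50 is the concentration giving I = 50%. n = 3.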

[3] = test system: Schizosaccharomyces pombe; test: Inhibition of growth metabolism of Schizosaccharomyces pombe ACCC 20047 assessed as growth rate constant at 320 mg/L at 32 degC by TAM air microcalorimetry; type: functional; outline: as §2
K562 [4] = test: Inhibitive ratio of growth metabolism of human K562 cells at 4 mg/L at 37 degC by TAM air microcalorimetry (reference value: 0%); type: functional; outline: as §1
K562 [5] = test: Inhibitive ratio of growth metabolism of human K562 cells at 2 mg/L at 37 degC by TAM air microcalorimetry (reference value: 0%); type: functional; outline: as §1
[6] = test system: Schizosaccharomyces pombe; test: Inhibition of growth metabolism of Schizosaccharomyces pombe ACCC 20047 assessed as growth rate constant at 20 mg/L at 32 degC by TAM air microcalorimetry; type: functional; outline: as §2
K562 [7] = test: Inhibitive ratio of growth metabolism of human K562 cells at 12 mg/L at 37 degC by TAM air microcalorimetry (reference value: 0%); type: functional; outline: as §1
K562 [8] = test: Inhibition of growth metabolism of human K562 cells assessed as growth rate constant at 2 mg/L at 37 degC by TAM air microcalorimetry; type: functional; outline: as §1
[9] = test system: Schizosaccharomyces pombe; test: Inhibition of growth metabolism of Schizosaccharomyces pombe ACCC 20047 at 32 degC by TAM air microcalorimetry; type: functional, organism-based; outline: as §2
[10] = test system: Schizosaccharomyces pombe; test: Inhibitive ratio of growth metabolism of Schizosaccharomyces pombe ACCC 20047 at 320 mg/L at 32 degC by TAM air microcalorimetry (reference value: 0%); type: functional; outline: as §2
[11] = test system: Schizosaccharomyces pombe; test: Inhibitive ratio of growth metabolism of Schizosaccharomyces pombe ACCC 20047 at 160 mg/L at 32 degC by TAM air microcalorimetry (reference value: 0%); type: functional; outline: as §2
[12] = test system: Schizosaccharomyces pombe; test: Inhibitive ratio of growth metabolism of Schizosaccharomyces pombe ACCC 20047 at 400 mg/L at 32 degC by TAM air microcalorimetry (reference value: 0%); type: functional; outline: as §2
[13] = test system: Schizosaccharomyces pombe; test: Inhibitive ratio of growth metabolism of Schizosaccharomyces pombe ACCC 20047 at 80 mg/L at 32 degC by TAM air microcalorimetry (reference value: 0%); type: functional; outline: as §2
K562 [14] = test: Inhibition of growth metabolism of human K562 cells assessed as growth rate constant at 6 mg/L at 37 degC by TAM air microcalorimetry; type: functional; outline: as §1
[15] = test system: Schizosaccharomyces pombe; test: Inhibitive ratio of growth metabolism of Schizosaccharomyces pombe ACCC 20047 at 240 mg/L at 32 degC by TAM air microcalorimetry (reference value: 0%); type: functional; outline: as §2
[16] = test system: Schizosaccharomyces pombe; test: Inhibition of growth metabolism of Schizosaccharomyces pombe ACCC 20047 assessed as growth rate constant at 400 mg/L at 32 degC by TAM air microcalorimetry; type: functional; outline: as §2
K562 [17] = test: Inhibition of growth metabolism of human K562 cells assessed as growth rate constant at 12 mg/L at 37 degC by TAM air microcalorimetry; type: functional; outline: as §1
[18] = test system: Schizosaccharomyces pombe; test: Inhibition of growth metabolism of Schizosaccharomyces pombe ACCC 20047 assessed as growth rate constant at 40 mg/L at 32 degC by TAM air microcalorimetry; type: functional; outline: as §2
[19] = test system: Schizosaccharomyces pombe; test: Inhibition of growth metabolism of Schizosaccharomyces pombe ACCC 20047 assessed as growth rate constant at 160 mg/L at 32 degC by TAM air microcalorimetry; type: functional; outline: as §2
K562 [20] = test: Inhibition of growth metabolism of human K562 cells at 37 degC by TAM air microcalorimetry; type: functional, cell-based; outline: as §1
K562 [21] = test: Inhibition of growth metabolism of human K562 cells assessed as growth rate constant at 8 mg/L at 37 degC by TAM air microcalorimetry; type: functional; outline: as §1
K562 [22] = test: Inhibitive ratio of growth metabolism of human K562 cells at 6 mg/L at 37 degC by TAM air microcalorimetry (reference value: 0%); type: functional; outline: as §1
K562 [23] = test: Inhibitive ratio of growth metabolism of human K562 cells at 8 mg/L at 37 degC by TAM air microcalorimetry (reference value: 0%); type: functional; outline: as §1
K562 [24] = test: Inhibitive ratio of growth metabolism of human K562 cells at 14 mg/L at 37 degC by TAM air microcalorimetry (reference value: 0%); type: functional; outline: as §1
[25] = test system: Schizosaccharomyces pombe; test: Inhibitive ratio of growth metabolism of Schizosaccharomyces pombe ACCC 20047 at 40 mg/L at 32 degC by TAM air microcalorimetry (reference value: 0%); type: functional; outline: as §2
[26] = test system: Schizosaccharomyces pombe; test: Inhibitive ratio of growth metabolism of Schizosaccharomyces pombe ACCC 20047 at 20 mg/L at 32 degC by TAM air microcalorimetry (reference value: 0%); type: functional; outline: as §2
[27] = test system: Schizosaccharomyces pombe; test: Inhibition of growth metabolism of Schizosaccharomyces pombe ACCC 20047 assessed as growth rate constant at 80 mg/L at 32 degC by TAM air microcalorimetry; type: functional; outline: as §2
K562 [28] = test: Inhibition of growth metabolism of human K562 cells assessed as growth rate constant at 14 mg/L at 37 degC by TAM air microcalorimetry; type: functional; outline: as §1
K562 [29] = test: Inhibitive ratio of growth metabolism of human K562 cells at 11 mg/L at 37 degC by TAM air microcalorimetry (reference value: 0%); type: functional; outline: as §1
K562 [30] = test: Inhibition of growth metabolism of human K562 cells assessed as growth rate constant at 7 mg/L at 37 degC by TAM air microcalorimetry; type: functional; outline: as §1
K562 [31] = test: Inhibition of growth metabolism of human K562 cells assessed as growth rate constant at 11 mg/L at 37 degC by TAM air microcalorimetry; type: functional; outline: as §1
K562 [32] = test: Inhibition of growth metabolism of human K562 cells assessed as growth rate constant at 9 mg/L at 37 degC by TAM air microcalorimetry; type: functional; outline: as §1
K562 [33] = test: Inhibitive ratio of growth metabolism of human K562 cells at 9 mg/L at 37 degC by TAM air microcalorimetry (reference value: 0%); type: functional; outline: as §1
K562 [34] = test: Inhibitive ratio of growth metabolism of human K562 cells at 7 mg/L at 37 degC by TAM air microcalorimetry (reference value: 0%); type: functional; outline: as §1

Compound	Activity (K562 [1]) [×10⁻⁴ /min]	Activity [2] [min⁻¹]	Activity [3] [min⁻¹]	inhibition at 4 µg/mL (K562 [4]) [%]	Activity [6] [min⁻¹]	IC50 [9] [µg/mL]	inhibition at 320 µg/mL [10] [%]	inhibition at 160 µg/mL [11] [%]	inhibition at 400 µg/mL [12] [%]	inhibition at 80 µg/mL [13] [%]	Activity (K562 [14]) [×10⁻⁴ /min]	inhibition at 240 µg/mL [15] [%]	Activity [16] [min⁻¹]	Activity [18] [min⁻¹]	Activity [19] [min⁻¹]	IC50 (K562 [20]) [µg/mL]	Activity (K562 [21]) [×10⁻⁴ /min]	inhibition at 6 µg/mL (K562 [22]) [%]	inhibition at 8 µg/mL (K562 [23]) [%]	inhibition at 40 µg/mL [25] [%]	further results
COc1ccc(-c2oc(-c3ccc(OC)c(OC)c3)c(C)c2C)cc1OC	4.3527	0.00346	0.00273	-13.2	0.00427	350 (≈ 950 µM)	35.3	-1.9	73.2	-2.13	3.1202	18	0.00113	0.00429	0.0043	11.2 (≈ 30.5 µM)	3.0855	18.9	19.8	-1.66	inhibition at 2 µg/mL (K562 [5]): -1.79%; inhibition at 12 µg/mL (K562 [7]): 57.1%; Activity (K562 [8]): 3.9155 ×10⁻⁴ /min; Activity (K562 [17]): 1.65 ×10⁻⁴ /min; inhibition at 14 µg/mL (K562 [24]): 80%; inhibition at 20 µg/mL [26]: -1.18%; Activity [27]: 0.00431 min⁻¹; Activity (K562 [28]): 7.6784 ×10⁻⁵ /min
COc1ccc(C(=O)C(C)C(C)C(=O)c2ccc(OC)c(OC)c2)cc1OC (stereo unspecified)	4.4893	0.00341	0.00163	-13.9	0.00479	290 (≈ 750 µM)	63.3	5.18	83	-3.6	3.9703	23.2	0.00075	0.00462	0.00421	8.57 (≈ 22.2 µM)	2.2866	-0.78	42	-4.05	inhibition at 11 µg/mL (K562 [29]): 57.3%; Activity (K562 [30]): 3.6261 ×10⁻⁴ /min; Activity (K562 [31]): 1.681 ×10⁻⁴ /min; Activity (K562 [32]): 1.7435 ×10⁻⁴ /min; inhibition at 9 µg/mL (K562 [33]): 55.8%; inhibition at 7 µg/mL (K562 [34]): 7.96%; inhibition at 20 µg/mL [26]: -7.88%; Activity [27]: 0.0046 min⁻¹
